Reference: ChEMBL document CHEMBL3868588, “Emestrins: Anti-Cryptococcus Epipolythiodioxopiperazines from Podospora australis” (J Nat Prod, 2016)
Converted amounts (≈) assume the structure as drawn.

Assays:
[1] = test system: Cryptococcus neoformans; assay: Antifungal activity against Cryptococcus neoformans H99 after 48 hrs by resazurin-staining based serial dilution method; type: functional; conditions: var grubii H99 
How it was run: (§1)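 Serial dilution per NCCLS guidance in 96-well plates with YM test medium (1% maltose extract, 0.2% yeast extract, 0.4% agar). Compounds in DMSO, diluted in growth medium; amphotericin B positive control. Incubated at 25 °C; C. albicans ATCC 10231 read at 24 h, C. neoformans H99 at 48 h. Visual end point, OD and PrestoBlue resazurin viability; MIC = lowest concentration giving 100% inhibition versus untreated control.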

[2] = test system: Candida albicans; assay: Antifungal activity against Candida albicans ATCC 10231 measured after 24 hrs by resazurin-staining based serial dilution method; type: functional; conditions: ATCC 10231, 24 h; how it was run: as §1
[3] = Antiproliferative activity against human DU145 cells; type: functional, cell-based; conditions: DU-145

Row | MIC [1] [µg/mL] | MIC [2] [µg/mL] | Compound | IC50 [3] [nM]
1 | 25.6 (≈ 37.8 µM) | > 25.6 | COc1ccc2cc1Oc1cc(ccc1OC)[C@H](O)[C@]13SSSS[C@@]4(C(=O)N1C)[C@H](O)C1=COC=C[C@H](OC2=O)[C@H]1N4C3=O | 
2 | 0.8 (≈ 0.866 µM) | 1.6 (≈ 1.73 µM) | C[C@@H]1[C@H](O)[C@@H](C)/C=C/C=C/C=C/C=C/C=C/C=C/C=C/[C@H](O[C@@H]2O[C@H](C)[C@@H](O)[C@H](N)[C@@H]2O)C[C@@H]2O[C@](O)(C[C@@H](O)C[C@@H](O)[C@H](O)CC[C@@H](O)C[C@@H](O)CC(=O)O[C@H]1C)C[C@H](O)[C@H]2C(=O)O [AMPHOTERICIN B] | 
3 | 0.8 (≈ 1.31 µM) | 6.4 (≈ 10.4 µM) | COc1ccc2cc1Oc1cc(ccc1OC)[C@H](O)[C@]13SS[C@@]4(C(=O)N1C)[C@H](O)C1=COC=C[C@H](OC2=O)[C@H]1N4C3=O | 9.3
4 | 6.4 (≈ 9.93 µM) | > 25.6 | COc1ccc2cc1Oc1cc(ccc1OC)[C@H](O)[C@]13SSS[C@@]4(C(=O)N1C)[C@H](O)C1=COC=C[C@H](OC2=O)[C@H]1N4C3=O | 
5 | 1.6 (≈ 2.68 µM) | > 25.6 | COc1ccc2cc1Oc1cc(ccc1OC)C(=O)O[C@H]1C=COC=C3[C@@H](O)[C@]45SS[C@](C2)(C(=O)N4[C@@H]31)N(C)C5=O | 
